Bioassay records: PubChem, SRMLSC
In the library only some 2.6% were active in any assay of this set; here they are far more common.
BB579 growth dn – reduces growth of yeast BB579 in restrictive medium. hit rate 0.51% among 140,000. inhibition, % at 10 µM. S. cerevisiae BB579 growth, OD615, 48 h;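 active means inhibition above a set limit, 3 SD over the mean compound inhibition, cut at about 44% in these data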
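System: Saccharomyces cerevisiae DeaD strain BB579, replicative lifespan model yeast. Buffer or medium: restrictive glucose-based CSMM-D medium. Doses: one dose, 10 µM compound with 0.25% DMSO. Timing: 4 h preincubation and 48 h exposure at 30 °C. Detection: turbidity as optical density at 615 nm. Benchmarks: amphotericin B 10 µg/mL, positive.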
RAM network inh – inhibitors of the yeast RAM network; S. cerevisiae dse1pr::URA3 reporter, 5-FOA growth OD615, 2 d; analog-sensitive cbk1-as2 kinase mutant strain; inhibition, % at 50 µM; hit rate 1.8% among 190,000;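 active means inhibition above a set limit, 3 SD over mean compound inhibition, cut at about 8.4% in these data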;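 further: inhibition rescues growth on 5-FOA so higher OD means more RAM inhibition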
Yeast lifespan up – yeast lifespan extension | S. cerevisiae growth with nicotinamide, OD615; deaD strain in restrictive glucose medium | inhibition of the nicotinamide effect, % at 10 µM | hit rate 0.68% among 130,000;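 active means inhibition above a set limit, placed 3 SD over the median of all compounds, cut at about 26% in these data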
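Material: Modified budding yeast, DeaD strain | Medium: Restrictive glucose medium | Probe or stimulus: 1.5 mM nicotinamide | Dosing: Single dose 10 µM compound, 0.25% DMSO | Times: 48 h at 30 °C | Technique: OD615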
Hits are given with their value; – = inactive; · = no result shown.

SMILES | BB579 growth dn | RAM network inh | Yeast lifespan up
O=C(/C=C/c1ccccc1[N+](=O)[O-])N1CCN(c2ccccc2F)CC1 | · | 8.5 | ·
CCOc1ccc(NC(=O)Cn2nnc(-c3ccccc3NC(=O)c3cccs3)n2)cc1 | – | 8.4 | –
COc1cccc(-n2nnnc2SCC(=O)N2CCCc3ccccc32)c1 | – | – | –
O=C(/C=C/c1ccccc1)C1C(=O)c2ccccc2C1=O | – | – | 42.7
CS(=O)(=O)N1CCN(c2ccc(NC(=O)c3ccccc3)cc2)CC1 | · | – | ·
O=C1CC(C(=O)Nc2cc(Cl)ccc2Cl)n2ncnc2N1 (stereo not drawn) | · | – | ·
CCC1=C/C(=C/c2sc3ccccc3[n+]2CC)CC(C)(C)C1 | · | – | ·
O=C(C[n+]1cccc(NC(=O)c2ccccc2)c1)c1ccccc1 | – | – | –
COc1ccc(C(=O)NCCc2nnc(SCC(=O)Nc3ccccc3F)n2C)cc1 | · | – | ·
CCOC(=O)C1CCCN(c2ccc(NC(=O)c3snc4c(=O)[nH]c(C)nc34)cc2)C1 (stereo not drawn) | – | 9.8 | –
COc1ccc(N2CCN(C(CNC(=O)OCc3ccccc3)c3ccco3)CC2)cc1 (stereo not drawn) | – | – | –
C=CCOC(=O)C1=C[C@@H](c2coc3ccccc3c2=O)C[C@@H](OCc2ccc(CO)cc2)O1 | · | – | ·
c1ccc2c(c1)ccc1ncccc12 | · | – | ·
C=CCn1c(=O)/c(=C2/Sc3cc(OC)ccc3N2C)s/c1=C1\C(=O)N(CC)C(=S)N1C | · | 11 | ·
O=[N+]([O-])c1cccc(NC2=NCCC2)c1 | · | – | ·
Cc1ccsc1C1Nc2ccc3ncccc3c2C2=C1C(=O)CC(C)(C)C2 (stereo not drawn) | – | – | –
CS(=O)(=O)N(Cc1ccc(C(=O)Nc2ccccc2Sc2ccccc2)cc1)c1ccccc1 | – | – | –
Cc1noc(C)c1COC(=O)c1cc(F)c(F)cc1Cl | – | – | –
N#C/C(C(=O)N1CCOCC1)=C1/SC(Cc2ccccc2Cl)C(=O)N1c1ccccc1 (stereo not drawn) | – | – | –
COc1cc(NC(=O)c2cccc(Cl)c2)ccc1NC(=O)c1cccs1 | · | 9.3 | ·
COCC(=O)OCC(=O)Nc1cc(C)c(C)cc1[N+](=O)[O-] | – | – | –
O=C(NCc1ccco1)c1cc(-c2ccccn2)nc2ccccc12 | – | – | –
CCN1CNC(=S)N(C(C)c2ccccc2)C1 (stereo not drawn) | – | – | –
O=C(Nc1ccc2c(c1)OCO2)C1CCCN1C(=O)NCc1ccccc1 (stereo not drawn) | – | – | 57.0
Cc1ccc(C2c3c(C)nn(-c4ccc([N+](=O)[O-])cc4)c3N=C3C(=O)Nc4ccccc4N32)cc1 (stereo not drawn) | · | 9.9 | ·
SMILES | BB579 growth dn | RAM network inh | Yeast lifespan up
Cn1c2ccccc2c(=O)c2c(=O)n(C3CCCCC3)c(-c3ccco3)nc21 | – | – | –
CC(C)OCC(O)Cn1c(N2CCCC2)nc2c1c(=O)[nH]c(=O)n2C (stereo not drawn) | – | – | –
O=C(N/N=C(\Cc1ncc[nH]1)c1ccccc1)c1cccnc1 | · | – | ·
CS(=O)(=O)CCC(C(=O)OCc1ccc(Cl)cc1)N1C(=O)c2ccccc2C1=O (stereo not drawn) | – | – | –
O=C1c2ccccc2NC(c2ccccc2Cl)N1N=C1CCCCCC1 (stereo not drawn) | – | – | –
CCOc1cc(/C=C/C(=O)c2ccc(C)cc2)ccc1OCC(=O)N(C)C | – | – | –
Cc1cc(C)c2c(NC(N)=S)n[nH]c2n1 | · | – | ·
CC(=O)Nc1ccc(NC(=O)c2ccc(NS(=O)(=O)c3cc(C(C)(C)C)cc(C)c3C)cc2)cc1 | – | 10 | –
CCOC(=O)c1c(-c2ccccc2)csc1NC(=O)/C(C#N)=C/c1ccc(OC)c(OC)c1 | – | – | –
COC(=O)C1=C(C(=O)OC)C(c2cc(Br)ccc2O)c2sc(=O)[nH]c2S1 (stereo not drawn) | – | – | 61
CC1CCc2[nH]c3ccc(C(=O)NCCCOC(C)C)cc3c2C1 (stereo not drawn) | · | – | ·
COc1ccccc1N(C)S(=O)(=O)c1ccc(Cl)c(C(=O)OCc2c(C)noc2C)c1 | · | 11.0 | ·
Cc1ccccc1-n1nnnc1Sc1nnnn1-c1ccccc1 | – | – | 39
COc1ncccc1-c1nnn(-c2ccc(F)cc2)n1 | · | – | ·
CCc1cccc(C)c1NC(=O)CO/N=C(\N)CC(=O)NC1CCCCC1 | · | – | ·
O=C1NC2(CCCCC2)C(=O)N1CCS(=O)(=O)Oc1ccc(Br)cc1 | · | 8.8 | ·
CCOC(=O)c1ccccc1NS(=O)(=O)c1ccc(OCC)cc1 | – | – | –
C/C=C/c1ccc(OCCCCOc2ccc(OC)cc2)c(OC)c1 | – | 10.2 | –
CCOC(=O)C1CCN(S(=O)(=O)c2cccc3nonc23)CC1 | – | – | –
COC(=O)[C@@H]1CCCN1C(=O)CCc1nnc(CCC2CCCCC2)o1 | · | – | ·
O=C(COc1ccccc1)NNC(=O)COc1ccc([N+](=O)[O-])cc1 | · | – | ·
O=C(/C=C/c1ccccc1)Nc1cccc(S(=O)(=O)Nc2ccccc2F)c1 | – | 9.3 | –
COc1ccc(-c2nnn(CC(=O)N(Cc3ccco3)C(C(=O)NCC3CCCO3)c3ccco3)n2)cc1 (stereo not drawn) | – | – | –
CCO[C@@H]1OC(C(=O)N2CCCCCCC2)=C[C@H](C2CCCCC2)[C@H]1CCCO | · | – | ·
CCOC(=O)C1=C(C)Nc2ccccc2N=C1NC(=O)c1cccc(S(=O)(=O)N(C)C)c1 | – | – | –
SMILES | BB579 growth dn | RAM network inh | Yeast lifespan up
c1ccc(C2=NNC(=NCc3ccc4c(c3)OCO4)SC2)cc1 | – | 9.0 | –
Cc1ccc(C(=O)NCCSc2ccc(Cl)cc2)cc1S(=O)(=O)Nc1ccccc1 | – | 10 | –
CC(=O)/C(=C/c1ccc(N(C)C)cc1)C(=O)c1ccccc1 | – | – | –
CNC(=S)N(CCc1ccccc1)Cc1cc2cc(OC)c(OC)cc2[nH]c1=O | – | – | –
NC(=O)CSc1nc2ccccc2c(=O)n1Cc1ccco1 | – | – | ·
Cc1cc(C(=O)COC(=O)c2ccccc2O)c(C)n1Cc1cccs1 | – | 9.0 | –
Cc1oncc1-c1csc(-c2ccccc2Cl)n1 | · | 9.5 | ·
COc1ccc(-c2nc(C#N)c(NCc3cccnc3)o2)cc1OC | – | – | –
Cc1cc(N2CCN(C(=O)c3ccco3)CC2)n2ncnc2n1 | – | – | ·
C=CCSc1nc2ccccc2c(=O)n1Cc1ccccc1 | · | – | ·
O=C(NCCc1ccccc1)c1n[nH]c2ccccc12 | · | – | ·
CCOC(=O)c1cnc(-c2ccccc2)nc1Oc1ccc(Cl)c(Cl)c1 | – | – | –
COC(=O)c1cccc(NC(=S)Nc2cc(Cl)ccc2OC)c1 | · | – | ·
c1ccc(-c2ccc(OCCCn3cncn3)cc2)cc1 | 79.8 | – | –
c1ccc(-c2nnnc3ccccc23)cc1 | – | – | –
Cc1ccc(NC(=O)c2ccc(N/N=C/c3cccc(O)c3)c([N+](=O)[O-])c2)cc1 | – | 9.0 | –
Cc1ccccc1C(=O)O/N=C(\N)c1ccncc1 | – | – | –
Cc1cc(C(=O)COc2ncnc3sccc23)c(C)n1C | – | – | 35.0
CCOc1cc(CNCCO)cc(Br)c1OCc1ccc(Cl)cc1Cl | 95.7 | – | –
COc1cc2c(=O)n(-c3ccc(C)cc3)c(=O)n(CC(=O)c3ccc4c(c3)OCO4)c2cc1OC | – | 9.1 | –
